Screening results (PubChem)
Hits are enriched below; roughly 2% of the tested compounds scored in any of these assays.
M1 PAM = human M1 muscarinic receptor positive allosteric modulators, primary screen, CHO-K1 cells, Fluo-8 calcium fluorescence, 1536-well. CHO-K1 hM1, ACh EC20; 0% = ACh EC20, 100% = maximal ACh. AID 588819, 2011. Muscarinic acetylcholine receptor M1 (Homo sapiens), P11229. 360,000 tested, 0.088% active. activation, % at 3 µM; in the data active = activation above about 19%, passing the limit was not always enough
CHRM5 agonist = human M5 muscarinic receptor agonists, primary screen, CHO-K1 cells, Fluo-8 calcium fluorescence. Muscarinic acetylcholine receptor M5 (Homo sapiens), P08912. CHO-K1 hM5 cells; 0% DMSO wells, 100% maximal acetylcholine response. activation, % at 3 µM. 360,000 tested, 0.19% active;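 active = activation above the run's mean over test compounds plus 3 SD, cut at about 23% in these data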;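 also: signal is peak over basal fluorescence ratio across the kinetic read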
Target sequence (P08912 whole entry, looked up): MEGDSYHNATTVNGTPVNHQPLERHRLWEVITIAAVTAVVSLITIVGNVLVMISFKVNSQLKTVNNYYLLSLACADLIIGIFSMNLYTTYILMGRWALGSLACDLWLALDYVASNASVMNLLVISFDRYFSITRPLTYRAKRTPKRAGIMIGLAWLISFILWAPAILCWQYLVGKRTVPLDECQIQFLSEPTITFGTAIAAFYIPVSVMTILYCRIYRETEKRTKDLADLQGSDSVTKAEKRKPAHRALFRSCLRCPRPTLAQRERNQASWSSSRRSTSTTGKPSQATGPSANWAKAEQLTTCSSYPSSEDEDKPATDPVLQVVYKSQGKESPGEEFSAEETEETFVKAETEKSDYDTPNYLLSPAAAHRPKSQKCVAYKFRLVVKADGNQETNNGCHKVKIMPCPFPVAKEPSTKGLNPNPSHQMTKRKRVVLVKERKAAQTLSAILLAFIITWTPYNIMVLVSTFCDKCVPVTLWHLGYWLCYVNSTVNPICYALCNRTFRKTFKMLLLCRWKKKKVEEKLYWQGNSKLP
CHRM5 antagonist = human M5 muscarinic receptor antagonists, primary screen, CHO cells, Fluo-8 calcium fluorescence; Muscarinic acetylcholine receptor M5 (Homo sapiens), P08912; CHO-hM5 cells, ACh EC80; inhibition, % at 3 µM; 360,000 tested, 0.59% active; AID 624040, 2012;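 active = inhibition above a per-plate cutoff, the mean of that plate's test compounds plus 3 SD, cut at about 27% in these data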;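 also: 0% = acetylcholine EC80 with DMSO and 100% = DMSO without agonist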
CHRM1 antagonist = human M1 muscarinic receptor antagonists, primary screen, CHO-K1 cells, Fluo-8 calcium fluorescence, 1536-well; Muscarinic acetylcholine receptor M1 (Homo sapiens), P11229; CHO-K1 hM1, ACh EC80 antagonist; inhibition, % at 3 µM; 360,000 tested, 1.3% active;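 active = percent inhibition above its own plate's cutoff, namely the mean of that plate's compound wells plus 3 SD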;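 also: peak over basal fluorescence ratio during 140 s after agonist addition; 0% = ACh EC80 plus DMSO and 100% = DMSO alone without agonist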
M5 PAM = human M5 muscarinic receptor positive allosteric modulators, primary screen, CHO-K1 cells, Fluo-8 calcium fluorescence; activation, % at 3 µM; 360,000 tested, 0.3% active; Muscarinic acetylcholine receptor M5 (Homo sapiens), P08912; CHO-K1 hM5, ACh EC20 PAM; 0% = ACh EC20, 100% = ACh EC100;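 active = activation above the run cutoff, the mean activation of all test compounds plus 3 SD, cut at about 18% in these data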
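Assay system: CHO-K1 hM5 cells / Incubation: Fluo-8 loading 80 min at 37 °C plus 30 min room temperature / Technique: Fluo-8 calcium dye fluorescence, kinetic read / Repeats: single replicate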
M1 ag = human M1 muscarinic receptor agonists, primary screen, Fluo-8 calcium fluorescence, CHO-K1 cells, HTS; CHO-K1 hM1, agonist mode; 0% DMSO, 100% acetylcholine EC100; activation, % at 3 µM; 360,000 tested, 0.33% active;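 active = activation above the run's mean compound activation plus 3 SD, cut at about 16% in these data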;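 also: peak over basal fluorescence ratio within a 140 s kinetic read after compound addition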
An asterisk follows results filed as active; · = no result given.

SMILES	M1 PAM	CHRM5 agonist	CHRM5 antagonist	CHRM1 antagonist	M5 PAM	M1 ag
COC(=O)C[C@H]1CC[C@H](NS(=O)(=O)c2cn(C)cn2)[C@@H](CO)O1	·	2	2	·	1	·
Cc1cc(C(=O)NCCc2ccc(S(N)(=O)=O)cc2)no1	13	4	3	-11	18*	-7
Cc1cccc(NS(=O)(=O)c2cc(OCC(N)=O)c(C)cc2Cl)c1	5	28*	5	-13	-9	10
O=C1/C(=C\c2ccco2)SC(=S)N1Cc1ccccc1	-5	0	-3	-4	-3	-2
O=Nc1c(O)n(Cc2cccc(C(F)(F)F)c2)c2ccccc12	15	1	3	2	5	19*
CCCCNC(=O)C1C(c2ccc(C(F)(F)F)cc2)=Nc2ccccc2N1C(=O)c1cccc(C(F)(F)F)c1 (centres undefined)	·	-1	7	·	-5	·
CCN(CC(=O)Nc1c(F)cccc1F)C(=O)c1cc(-c2cccs2)nn1-c1ccccc1	-17	1	19	36*	-27	-1
CCNC(=O)C1(C)CCCN(Cc2cc(-c3ccccc3)n(C)n2)C1 (centres undefined)	5	0	4	-18	-2	-4
Cc1cccc(CN2CCN(C3CN(Cc4cn(Cc5ccccc5C(F)(F)F)nn4)S(=O)(=O)C3)CC2)c1 (centres undefined)	-2	0	-2	-39	3	-3
CN1CCCCC1CCN1c2ccccc2Sc2ccc(S(C)=O)cc21 (centres undefined)	-25	-2	98*	99*	-18	-8
CC(C)(C)CN1CCC(Oc2cccc(C(=O)NCCCOc3cccnc3)c2)CC1	-3	-8	38*	17	-11	-5
CCn1c(SCC(=O)Nc2cc(C)on2)nnc1-c1ccc(S(=O)(=O)N2CCCC2)cc1	8	0	9	-15	3	-8
O=C(NCc1ccccc1)c1cc(C2COCCN2C(=O)c2ccc3c(c2)CCO3)on1 (centres undefined)	12	-1	-4	-10	-3	-2
Cc1cc(OCC(=O)Nc2ccc(CN3CCOCC3)cc2)ccc1Cl	5	2	11	4	-7	-1
Brc1cccc(-c2cnc3n2CCCCC3)c1	-19	-10	14	48*	-16	-4
CC(C)CCC1CC(CSC(=N)N)OC1=O (centres undefined)	10	-17	-2	-7	21*	-4
c1ccc(-c2cn3ccccc3n2)cc1	1	2	8	6	-3	-1
CCCCCCN1C=CC(=C/C=C(\C#N)C(=O)OCC)C=C1	-38	51*	34*	60*	-22	150*
CN(C)c1ccc(C=NN2C(=O)CSC2=S)c(Cl)c1	-5	26*	24	6	-11	3
CCN(CC(=O)Nc1ccccc1OC)C(=O)c1ccc(N(C)S(=O)(=O)c2ccc(C)cc2)cc1	-1	-8	98*	-3	-30	-2
c1ccc(C(CN2CCOCC2)c2ccccc2)cc1	-7	-8	99*	9	-4	-9
CC[C@]12C(=O)N(C)C[C@H]([C@@H]3C(=O)N(C)C(=O)[C@@H]31)N2C(=O)c1ccccc1	12	1	9	-15	12	3
NC(=O)c1ccc(C(F)(F)F)n(Cc2c(Cl)cccc2Cl)c1=O	20*	0	-4	-10	1	0
Cc1cccc[n+]1CCCCCCCCCC[n+]1ccccc1C	-14	-12	9	18	0	-5
CCc1nc2ccc(C(=O)Nc3ccc(C(N)=O)cc3)cn2c1N(CCC(C)C)CCN(C)C	-2	1	7	-3	2	-2
